Reference: ChEMBL document CHEMBL1123641, “Antiulcer agents. 2. Gastric antisecretory, cytoprotective, and metabolic properties of substituted imidazo[1,2-a]pyridines and analogues” (J Med Chem, 1987)

Key:
Type in all cases: functional
Canis familiaris [1] = test: Antisecretory activity in histamine stimulated dogs at 8 mg/kg dose administered orally; conditions: Canis lupus familiaris, route oral
Outline: (§1)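 Heidenhain pouch mongrel dogs, histamine-stimulated acid secretion. Compound given orally at 2–8 mg/kg. Reduction in acid output is relative to the same animal's own nondrug control, since histamine response depends on pouch size. Usually a single dog per compound. Oral ED50 is the dose reducing acid output to 50% of control.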

Rattus norvegicus [2] = test: Antisecretory activity in pylorus ligated rats at a 40 mg/kg dose administered intraperitoneally; conditions: ip, route intraperitoneal
Outline: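 Pylorus-ligated rats, six per compound and eight controls. Compound given intraperitoneally at 40 mg/kg at the time of ligation. Reduction in acid output measured over 4 h.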

Rattus norvegicus [3] = organism: Rattus norvegicus; test: Cytoprotective activity in rats against the ethyl alcohol stimulated ulcers measured as effective dose
Outline: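 Rats were dosed orally at 1–30 mg/kg, 30 min before an oral challenge of absolute ethanol. Ethanol-induced gastric lesions were scored 1 h later, and an effective dose was estimated.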

Canis familiaris [4] = test: Antisecretory activity in histamine stimulated dogs at 1 mg/kg dose administered intravenously; conditions: Canis lupus familiaris, route intravenous
Outline: (§2)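 Adult mongrel dogs with surgically prepared Heidenhain pouches, acid secretion stimulated with histamine. Compound given intravenously (0.1-5 mg/kg range). Acid output reduction is expressed relative to the nondrug-treated control value in the same animal, each dog serving as its own control. Unless noted otherwise, one dog per compound. ED50 is the iv dose reducing acid output to 50% of control.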

Canis familiaris [5] = test: Antisecretory activity in histamine stimulated dogs at 2 mg/kg dose administered intravenously; conditions: Canis lupus familiaris, route intravenous; outline: as §2
Canis familiaris [6] = test: Antisecretory activity in histamine stimulated dogs at 4 mg/kg dose administered orally; conditions: Canis lupus familiaris, route oral; outline: as §1
Canis familiaris [7] = test: Antisecretory activity in histamine stimulated dogs following 5 mg/kg i.v. administration.; conditions: Canis lupus familiaris, route intravenous; outline: as §2
Canis familiaris [8] = test: Antisecretory activity in histamine stimulated dogs at 2 mg/kg dose administered orally; conditions: Canis lupus familiaris, route oral; outline: as §1
Canis familiaris [9] = test: percentage inhibition of acid secretion in histamine stimulated dogs at a dose of 0.4 mg/kg; conditions: Canis lupus familiaris
Canis familiaris [10] = test: Antisecretory activity in histamine stimulated dogs at 5 mg/kg dose administered intravenously; conditions: Canis lupus familiaris; route intravenous; outline: as §2
Canis familiaris [11] = test: percentage inhibition of acid secretion in histamine stimulated dogs at a dose of 0.2 mg/kg; conditions: Canis lupus familiaris
Canis familiaris [12] = test: Antisecretory activity in histamine stimulated dogs at 5 mg/kg dose administered orally; conditions: Canis lupus familiaris; route oral; outline: as §1
Canis familiaris [13] = test: Antisecretory activity in histamine stimulated dogs at 0.1 mg/kg dose administered intravenously; conditions: Canis lupus familiaris, route intravenous; outline: as §2

Structure (SMILES)	inhibition in vivo at 8 mg/kg (Canis familiaris [1]) [%]	inhibition in vivo at 40 mg/kg (Rattus norvegicus [2]) [%]	ED50 (Rattus norvegicus [3]) [mg/kg]	inhibition in vivo at 2 mg/kg (Canis familiaris [5]) [%]	inhibition in vivo at 5 mg/kg (Canis familiaris [7]) [%]	further results
CCc1nc2c(OCc3ccccc3)cccn2c1N	59	83	5.2			inhibition in vivo at 1 mg/kg (Canis familiaris [4]): 72%
Cc1nc2c(OCc3ccccc3)cccn2c1NC=O		49	10	3		
Cc1ccn2c(N)c(C)nc2c1OCc1ccccc1	64	60	13.5			inhibition in vivo at 4 mg/kg (Canis familiaris [6]): 36%
CCCc1nc2c(OCc3ccccc3)cccn2c1N	0	31		45		
Cc1nc2c(OCc3ccccc3)cccn2c1NCc1ccccc1		48	2.5		0	
CC(=O)Nc1c(C)nc2c(CCc3ccccc3)cccn12	16	40	12		3	
Cc1nc2c(OCc3ccccc3)cccn2c1CCN	9	63		6		
Cc1nc2n(c1CC#N)CCCC2OCc1ccccc1 (configuration not stated)		44			0	
Cc1nc2c(OCc3ccccc3)nccn2c1N	70	79	5	65		inhibition in vivo at 2 mg/kg (Canis familiaris [8]): 63%; inhibition in vivo at 0.4 mg/kg (Canis familiaris [9]): 41%; ED50 (Canis familiaris [10]): 0.8 mg/kg; inhibition in vivo at 0.2 mg/kg (Canis familiaris [11]): 15%; inhibition in vivo at 4 mg/kg (Canis familiaris [6]): 69%; ED50 (Canis familiaris [12]): 1.4 mg/kg; inhibition in vivo at 1 mg/kg (Canis familiaris [4]): 56%
Cc1ccn2c(C)c(C)nc2c1OCc1ccccc1	35	92	16	70		
Cc1nc2c(OCc3ccc(C(F)(F)F)cc3)cccn2c1N	8	78	6.5	0		
Cc1nc2c(CCc3ccccc3)cccn2c1O		32	9.6	0		
CC(C)c1nc2c(OCc3ccccc3)cccn2c1N	0	0	2.7	24		
Cc1cc(OCc2ccccc2)c2nc(C)c(N)n2c1	50	65	2.3	46		
CNC(=O)Nc1c(C)nc2c(OCc3ccccc3)cccn12		22	3.5		27	
CC(C)(C)c1nc2c(OCc3ccccc3)cccn2c1N	0	0	15		2	
Cc1nc2c(Oc3ccccc3)cccn2c1N	19	34	5	40		
CCNc1c(C)nc2c(CCc3ccccc3)cccn12	65	78	5.2		11	
Cc1nc2c(CCc3ccccc3)cccn2c1N	52	47	9	71		inhibition in vivo at 2 mg/kg (Canis familiaris [8]): 19%; inhibition in vivo at 4 mg/kg (Canis familiaris [6]): 41%; inhibition in vivo at 1 mg/kg (Canis familiaris [4]): 46%
Cc1nc2c(OCc3ccccc3)cccn2c1N(C)C	72	76	2.8	85		
CC(=O)Nc1c(C)nc2c(OCc3ccccc3)cccn12	44	93	4.6	24		
Cc1nc2c(OCc3cccs3)cccn2c1N	86	70	5	77		inhibition in vivo at 0.1 mg/kg (Canis familiaris [13]): 12%; inhibition in vivo at 2 mg/kg (Canis familiaris [8]): 30%; inhibition in vivo at 4 mg/kg (Canis familiaris [6]): 80%
Cc1nc2c(OCc3ccccc3)ccc(C)n2c1C		26	8	13		
CCCNc1c(C)nc2c(OCc3ccccc3)cccn12	68	99	5.3	12		
Cc1nc2c(OCc3ccccc3)cccn2c1/N=C/N(C)C	0	64	9.8	12		
CCCN(CCC)c1c(C)nc2c(OCc3ccccc3)cccn12		60	8.4		0	

Structure (SMILES)	inhibition in vivo at 8 mg/kg (Canis familiaris [1]) [%]	inhibition in vivo at 40 mg/kg (Rattus norvegicus [2]) [%]	ED50 (Rattus norvegicus [3]) [mg/kg]	inhibition in vivo at 2 mg/kg (Canis familiaris [5]) [%]	inhibition in vivo at 5 mg/kg (Canis familiaris [7]) [%]	further results
CSc1c(C)nc2c(CCc3ccccc3)cccn12		28	8.5		0	
Cc1nc2c(OCc3ccc(Cl)cc3)cccn2c1N	92	66	2.2			inhibition in vivo at 2 mg/kg (Canis familiaris [8]): 32%; inhibition in vivo at 4 mg/kg (Canis familiaris [6]): 81%; inhibition in vivo at 1 mg/kg (Canis familiaris [4]): 74%
Nc1cnc2c(OCc3ccccc3)cccn12	43	32	9.1	81		inhibition in vivo at 1 mg/kg (Canis familiaris [4]): 49%
Cc1nc2ccc(CCc3ccccc3)cn2c1N	0	52	5.7	6		
CNc1c(C)nc2c(OCc3ccccc3)cccn12		55	9.8			
CCCCc1nc2c(OCc3ccccc3)cccn2c1N	0	26	7.5	45		
Cc1nc2c(NCc3ccccc3)cccn2c1N	89	84	9.6	98		
Cc1cc(OCc2ccccc2)c2nc(C)c(C)n2c1	71	86	8.2	45		inhibition in vivo at 4 mg/kg (Canis familiaris [6]): 0%
CCNc1c(C)nc2c(OCc3ccccc3)nccn12		48	6		0	
Cc1nc2cc(CCc3ccccc3)ccn2c1N	0	50	5.2	17		
Cc1nc2c(OCc3ccccc3)cccn2c1NC(C)C		18	16		0	
Cc1nc2c(OCc3ccccn3)cccn2c1N	15	16	2.3			
Cc1nc2c(OCc3ccccc3)ccc(C)n2c1CC#N.Cl			8		0	inhibition in vivo at 4 mg/kg (Canis familiaris [6]): 11%
Cc1nc2c(OCc3ccccc3)cccn2c1CN	9	46			49	
Cc1nc2c(SCc3ccccc3)cccn2c1N	11	0	5.7	0		
COC(=O)Nc1c(C)nc2c(OCc3ccccc3)cccn12		0				
Cc1nc2c(OCc3ccc(F)cc3)cccn2c1N	93	95	4.8	95		inhibition in vivo at 2 mg/kg (Canis familiaris [8]): 55%; inhibition in vivo at 4 mg/kg (Canis familiaris [6]): 60%
COc1c(C)nc2c(OCc3ccccc3)cccn12		49	3.6		37	
Cc1nc2c(OCc3ccccc3)cccn2c1NC(=O)OCc1ccccc1		8		82		inhibition in vivo at 4 mg/kg (Canis familiaris [6]): 17%
Cc1nc2c(CCc3ccccc3)nccn2c1N					18	
Cc1nc2c(OCCc3ccccc3)cccn2c1N	39	56	5.2	39		
Cc1nc2c(OCc3ccccc3F)cccn2c1N	93	93	6.6	93		inhibition in vivo at 2 mg/kg (Canis familiaris [8]): 20%; inhibition in vivo at 4 mg/kg (Canis familiaris [6]): 46%
CCNc1c(C)nc2c(OCc3ccccc3)cccn12	68	95	3.5	32	70	
Cc1nc2c(COc3ccccc3)cccn2c1N	39	27	6.6		34	
Cc1nc2c(OCc3ccsc3)cccn2c1N	88	52	8.4	82		inhibition in vivo at 2 mg/kg (Canis familiaris [8]): 29%; inhibition in vivo at 4 mg/kg (Canis familiaris [6]): 86%
